# Laboratory results as given in paper PMC10251802 (Journal of Enzyme Inhibition and Medicinal Chemistry, 2023).
# Where “and” joins values, the source holds several entries; their conditions need not be identical. Identical values can stand only once. Like-named read-outs stand apart in the source and are kept apart here.
# Columns and labels:
# A549 = test: MTT anti-proliferative assay, A549; assay type: cell-based, human
# MCF-7 = test: MTT anti-proliferative assay, MCF-7; assay type: cell-based, human
# A549 cells [1] = test: Apoptosis analysis, Annexin-V/propidium iodide staining; assay type: cell-based, human; settings: A549, 17.79 µM, 72 h
# In short: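 Annexin-V-FITC/propidium iodide double staining of A549 cells exposed to the test compound (17.79 μM, 72 h), analysed by flow cytometry.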
# BAX and Bcl-2 genes = test: BAX and Bcl-2 gene expression by quantitative RT-PCR; assay type: cell-based, human; settings: A549, 17.79 µM, 72 h
# WI-38 = test: Safety assay; settings: for IC50: Homo sapiens, WI-38, read-out: Cell lines IC50 WI-38
# A549 cells [2] = test: Cell cycle analysis by flow cytometry; assay type: cell-based, human; settings: A549, 17.79 µM, 72 h
# In short: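 A549 cells were exposed to the test compound at 17.79 μM for 72 h, with untreated A549 cells as comparator. Cell-cycle distribution was read by flow cytometry as the percentage of the population in Sub-G1, G1, S and G2/M phases.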
# EGFR^T790M = EGFR^T790M (Homo sapiens, UniProt P00533, T790M); test: EGFR^T790M kinase inhibition; assay type: biochemical
# EGFR^WT = EGFR^WT (Homo sapiens, UniProt P00533); test: EGFR^WT kinase inhibition; assay type: biochemical
# [3] = Homo sapiens, A549, read-out: Cell lines IC50 A549
# [4] = Homo sapiens, MCF7, read-out: Cell lines IC50 MCF-7
# EGFR^WT, sequence (P00533 25-1210): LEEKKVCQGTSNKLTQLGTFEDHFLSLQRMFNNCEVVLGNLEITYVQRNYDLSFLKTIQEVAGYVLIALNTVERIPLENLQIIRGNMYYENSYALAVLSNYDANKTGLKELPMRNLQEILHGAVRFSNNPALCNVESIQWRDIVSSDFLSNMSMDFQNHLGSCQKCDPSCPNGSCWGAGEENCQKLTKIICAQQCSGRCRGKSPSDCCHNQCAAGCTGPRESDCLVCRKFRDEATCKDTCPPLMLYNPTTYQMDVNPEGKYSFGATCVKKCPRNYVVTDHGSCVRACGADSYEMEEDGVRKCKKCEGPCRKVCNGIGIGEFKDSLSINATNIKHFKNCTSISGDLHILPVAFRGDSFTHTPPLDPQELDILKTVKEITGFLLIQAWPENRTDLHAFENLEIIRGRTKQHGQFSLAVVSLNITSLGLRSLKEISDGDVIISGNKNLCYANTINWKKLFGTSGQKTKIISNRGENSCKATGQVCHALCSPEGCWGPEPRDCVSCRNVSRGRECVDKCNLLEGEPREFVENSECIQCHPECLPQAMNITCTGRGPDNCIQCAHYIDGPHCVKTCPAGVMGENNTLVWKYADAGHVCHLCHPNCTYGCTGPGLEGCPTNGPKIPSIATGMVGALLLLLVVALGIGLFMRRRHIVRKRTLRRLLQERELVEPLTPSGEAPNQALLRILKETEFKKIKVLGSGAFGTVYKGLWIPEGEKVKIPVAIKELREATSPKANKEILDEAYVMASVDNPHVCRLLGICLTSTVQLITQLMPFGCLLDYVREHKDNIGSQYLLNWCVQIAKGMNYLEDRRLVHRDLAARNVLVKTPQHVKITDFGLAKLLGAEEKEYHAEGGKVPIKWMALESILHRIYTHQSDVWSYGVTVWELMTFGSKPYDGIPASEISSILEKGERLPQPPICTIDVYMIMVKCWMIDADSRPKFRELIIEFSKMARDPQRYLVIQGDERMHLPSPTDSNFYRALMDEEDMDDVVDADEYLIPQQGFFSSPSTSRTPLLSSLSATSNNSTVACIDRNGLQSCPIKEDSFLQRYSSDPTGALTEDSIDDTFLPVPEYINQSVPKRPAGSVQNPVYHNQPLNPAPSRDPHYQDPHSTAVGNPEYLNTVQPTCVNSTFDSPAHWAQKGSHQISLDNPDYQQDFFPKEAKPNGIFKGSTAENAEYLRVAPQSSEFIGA
# EGFR^T790M, sequence (P00533 25-1210 T790M): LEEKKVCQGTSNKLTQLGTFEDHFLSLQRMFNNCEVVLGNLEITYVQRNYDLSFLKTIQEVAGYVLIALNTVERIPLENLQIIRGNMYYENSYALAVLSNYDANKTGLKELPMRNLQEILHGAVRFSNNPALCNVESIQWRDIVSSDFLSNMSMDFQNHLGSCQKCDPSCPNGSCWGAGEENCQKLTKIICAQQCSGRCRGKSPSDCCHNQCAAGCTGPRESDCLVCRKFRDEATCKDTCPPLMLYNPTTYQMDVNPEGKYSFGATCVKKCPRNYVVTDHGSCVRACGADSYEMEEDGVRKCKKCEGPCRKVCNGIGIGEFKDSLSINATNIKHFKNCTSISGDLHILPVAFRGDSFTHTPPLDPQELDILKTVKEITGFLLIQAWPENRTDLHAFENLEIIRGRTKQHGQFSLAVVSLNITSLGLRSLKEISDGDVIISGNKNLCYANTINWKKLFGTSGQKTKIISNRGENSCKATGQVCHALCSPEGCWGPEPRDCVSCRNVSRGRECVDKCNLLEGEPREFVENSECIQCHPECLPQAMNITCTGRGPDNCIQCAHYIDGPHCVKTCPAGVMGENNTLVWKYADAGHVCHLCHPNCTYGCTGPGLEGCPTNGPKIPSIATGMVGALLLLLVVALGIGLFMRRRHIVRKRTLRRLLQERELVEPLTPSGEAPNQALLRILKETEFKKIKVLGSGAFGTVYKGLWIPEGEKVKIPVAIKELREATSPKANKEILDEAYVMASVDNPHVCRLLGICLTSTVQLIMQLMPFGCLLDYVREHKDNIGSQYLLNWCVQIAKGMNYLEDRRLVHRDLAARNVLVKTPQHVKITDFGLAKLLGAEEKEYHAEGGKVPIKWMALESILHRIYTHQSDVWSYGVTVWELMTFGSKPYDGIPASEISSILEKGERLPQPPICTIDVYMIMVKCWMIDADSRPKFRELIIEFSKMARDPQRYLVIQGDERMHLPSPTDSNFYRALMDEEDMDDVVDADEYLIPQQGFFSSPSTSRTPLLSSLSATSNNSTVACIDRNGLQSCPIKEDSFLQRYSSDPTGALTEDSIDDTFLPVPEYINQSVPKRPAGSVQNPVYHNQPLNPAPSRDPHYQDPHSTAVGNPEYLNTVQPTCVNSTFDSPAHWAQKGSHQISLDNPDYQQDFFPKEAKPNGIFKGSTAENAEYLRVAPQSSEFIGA
molecule,measurement,setting,value
"CC1CCc2c(sc3ncnc(Nc4ccc(Cl)cc4)c23)C1 (centres unmarked) [5a, N-(4-Chlorophenyl)-7-methyl-5,6,7,8-tetrahydrobenzo[4,5]thieno[2,3-d]pyrimidin-4-amine]",IC50,A549; [3],20.6 µM
same,IC50,MCF-7; [4],29.3 µM
"CC1CCc2c(sc3ncnc(Nc4ccccc4F)c23)C1 (centres unmarked) [5b, N-(2-Fluorophenyl)-7-methyl-5,6,7,8-tetrahydrobenzo[4,5]thieno[2,3-d]pyrimidin-4-amine]",IC50,A549; [3],17.8 µM
same,Apoptosis Early (right bottom),A549 cells [1],17.84% and 17.84 ± 3.68%
same,Apoptosis Late (right top),A549 cells [1],45.71% and 45.71 ± 5.77 %
same,Necrosis (left top),A549 cells [1],2.12 ± 0.11
same,Viable (left bottom),A549 cells [1],34.33 ± 2.20
same,BAX/Bcl-2 ratio,BAX and Bcl-2 genes; control set to 1,8.3 fold change and 8.35 ± 1.09 fold change
same,Gene expression BAX,BAX and Bcl-2 genes; control set to 1,3 fold change and 2.97 ± 0.14 fold change
same,Gene expression Bcl-2,BAX and Bcl-2 genes; control set to 1,0.37 ± 0.06 fold change
same,downregulation of the Bcl-2 gene,BAX and Bcl-2 genes; vs untreated cells,3 fold
same,IC50,WI-38,70.1 µM
same,times safer against WI-38 than erlotinib,WI-38; ratio of WI-38 IC50 values vs erlotinib,2.5 fold
same,Cell cycle distribution % G2/M,A549 cells [2],38.61% and 38.61 ± 2.11 %
same,Cell cycle distribution %G1,A549 cells [2],23.19% and 23.19 ± 2.18 %
same,Cell cycle distribution %S,A549 cells [2],37.66% and 37.66 ± 4.19 %
same,Cell cycle distribution %Sub-G1,A549 cells [2],0.54% and 0.54 ± 0.09%
same,IC50,MCF-7; [4],22.7 µM
same,IC50,EGFR^T790M,0.204 µM
same,IC50,EGFR^WT,0.0372 µM
"COc1ccc(Nc2ncnc3sc4c(c23)CCC(C)C4)cc1 (centres unmarked) [5c, N-(4-Methoxyphenyl)-7-methyl-5,6,7,8-tetrahydrobenzo[4,5]thieno[2,3-d]pyrimidin-4-amine]",IC50,A549; [3],27.1 µM
same,IC50,MCF-7; [4],30 µM
"CC1CCc2c(sc3ncnc(Nc4ccc(N)cc4)c23)C1 (centres unmarked) [5d, N^1-(7-Methyl-5,6,7,8-tetrahydro[1]benzothieno[2,3-d]pyrimidin-4-yl)benzene-1,4-diamine]",IC50,A549; [3],34.8 µM
same,IC50,MCF-7; [4],35.5 µM
"CC1CCc2c(sc3ncnc(Nc4ccccc4S(N)(=O)=O)c23)C1 (centres unmarked) [5e, 2-((7-Methyl-5,6,7,8-tetrahydrobenzo[4,5]thieno[2,3-d]pyrimidin-4-yl)amino)benzene sulphonamide]",IC50,A549; [3],19.9 µM
same,IC50,MCF-7; [4],29.2 µM
"CC1CCc2c(sc3ncnc(Nc4ccc(S(N)(=O)=O)cc4)c23)C1 (centres unmarked) [5f, 4-((7-Methyl-5,6,7,8-tetrahydrobenzo[4,5]thieno[2,3-d]pyrimidin-4-yl)amino)benzene sulphonamide]",IC50,A549; [3],17.5 µM
same,IC50,MCF-7; [4],21.4 µM
same,IC50,EGFR^WT,0.0356 µM
"CC1CCc2c(sc3ncnc(NNC(N)=S)c23)C1 (centres unmarked) [7a, 2–(7-Methyl-5,6,7,8-tetrahydro[1]benzothieno[2,3-d]pyrimidin-4-yl)hydrazine carbothioamide]",IC50,A549; [3],28.7 µM
same,IC50,MCF-7; [4],35.7 µM
"CC1CCc2c(sc3ncnc(NN)c23)C1 (centres unmarked) [7b, 4-Hydrazinyl-7-methyl-5,6,7,8-tetrahydro[1]benzothieno[2,3-d]pyrimidine]",IC50,A549; [3],18.4 µM
same,IC50,MCF-7; [4],23.7 µM
"C#Cc1cccc(Nc2ncnc3cc(OCCOC)c(OCCOC)cc23)c1 [Erlotinib, reference compound]",IC50,A549; [3],4.18 µM
same,IC50,WI-38,28.5 µM
same,IC50,MCF-7; [4],14.3 µM
"N-((7-Methyl-5,6,7,8-tetrahydro[1]benzothieno[2,3-d]pyrimidin-4-yl)methyl) aniline [compound 6]",IC50,"A549; read-out: Cell lines IC50 A549, MTT, mean of three experiments",21.2 µM
same,IC50,"MCF-7; read-out: Cell lines IC50 MCF-7, MTT, mean of three experiments",26.6 µM
